Assay outcomes deposited in PubChem BioAssay by several laboratories.
MsrA act – activates bovine MsrA enzyme | hit rate 0.3% among 360,000 | AID 602163 | purified bovine MsrA, absorbance read-out | activation, % at 10.6 µM; in the data active = activation above about 7.5%
ASAP1 inh – inhibitors of human ASAP1 ArfGAP activity; Q9ULH1; ASAP1-stimulated ARF1 GTP hydrolysis, GDP FP detection; inhibition, % at 16.5 µM; hit rate 0.19% among 360,000; in the data active = inhibition above about 25%
Target sequence (Q9ULH1 325-724 limits assumed): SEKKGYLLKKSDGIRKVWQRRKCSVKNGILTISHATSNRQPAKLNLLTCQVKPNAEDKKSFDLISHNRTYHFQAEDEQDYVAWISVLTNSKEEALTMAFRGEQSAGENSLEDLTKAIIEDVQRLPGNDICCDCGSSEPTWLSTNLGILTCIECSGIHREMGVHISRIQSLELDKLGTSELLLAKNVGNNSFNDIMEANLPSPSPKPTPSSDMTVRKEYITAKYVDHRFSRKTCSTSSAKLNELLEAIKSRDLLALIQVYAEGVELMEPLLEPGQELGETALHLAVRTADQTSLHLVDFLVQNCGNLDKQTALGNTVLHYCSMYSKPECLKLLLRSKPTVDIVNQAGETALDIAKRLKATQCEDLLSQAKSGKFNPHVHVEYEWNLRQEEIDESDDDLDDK
sPLA2-III inh – Blocks human group III sPLA2 activity | Q9NZ20 | QFRET BODIPY PC-A2 liposome hydrolysis, fluorescence | inhibition, % at 12.2 µM | hit rate 0.56% among 370,000;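 active = inhibition above mean plus 3 SD of compounds lying within the high and low control bounds, cut at about 19% in these data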
MsrA inhibitor – inhibitors of bovine MsrA. AID 651718. inhibition, % at 15.5 µM. purified bovine MsrA, absorbance read-out. hit rate 0.75% among 360,000; in the data active = inhibition above about 4.5%
ARFGAP1 inhibitor – inhibits rat ARF GTPase activating protein 1. Q62848. Arfgap1-stimulated ARF1 GTP hydrolysis, GDP FP detection. inhibition, % at 16.5 µM. hit rate 0.26% among 360,000. AID 651572;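 active = inhibition above a per-plate limit, mean inhibition of low control wells plus 3 SD, cut at about 25% in these data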
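System: truncated rat Arfgap1 GAP domain / Medium: HEPES-based buffer, pH 7.5 / Also added: N-terminally truncated human ARF1-GTP substrate / Incubation: enzyme reaction 120 min at 25 °C after 20 min preincubation / Measured by: FP of antibody-bound GDP Alexa 633 tracer, ex 620/em 688 nm / Replicates: singlicate, each compound tested once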
Rev-erbA mod – Rev-erb alpha (human) modulation. Rev-erbα–FITC-DNA binding, fluorescence polarization, 90 min. activity, % at 10 µM. hit rate 0.79% among 370,000. P20393;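 active = activity above about 14%, limit read from the data; passing the limit was not always enough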
ASAP1 GAP conf – confirmation of human ASAP1 inhibitors. shares compounds with ASAP1 inh. ASAP1-stimulated Arf1 GTPase, GDP fluorescence polarization. inhibition, % at 16.5 µM. hit rate 37% among 620;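 active = mean inhibition over triplicates exceeds the hit threshold derived for the earlier primary screening run, cut at about 25% in these data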
ARFGAP1 confirm – rat ARFGAP1 inhibition, confirmed; shares compounds with ARFGAP1 inhibitor; ARFGAP1-stimulated ARF1 GTP hydrolysis, GDP tracer FP; inhibition, % at 16.5 µM; hit rate 30% among 890; AID 651608;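 active = average inhibition over triplicates above the hit cutoff set in the earlier primary screen, cut at about 25% in these data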
NR1D1 mod conf – Rev-erb alpha (human) modulation, hit confirmation | shares compounds with Rev-erbA mod | Rev-erb alpha FITC-DNA binding, fluorescence polarization, 90 min | activation, % at 25 µM | hit rate 61% among 3,000 | AID 1259319;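 active = activation at or above a set limit, or at least 3 SD above the negative control mean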
RORg counter – affects RORgamma DNA binding in a Rev-erb alpha counter-screen; purified RORgamma protein-FITC-DNA binding, fluorescence polarization; IC50, µM; hit rate 8% among 910; AID 1259320; shares compounds with Rev-erbA mod;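 active = Compounds whose fitted half-maximal concentration for disrupting protein-DNA binding is below 10 micromolar; the record names Rev-erb in its text, so the target is in doubt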
Numbers stand for hits; - = inactive; . = not tested or not shown; + = active, no number. A selection: hits, their analogues and other compounds. The true share with any hit is near 2.7%.

SMILES	MsrA act	ASAP1 inh	sPLA2-III inh	MsrA inhibitor	ARFGAP1 inhibitor	Rev-erbA mod	ARFGAP1 confirm	others
Cc1cccc(N(C)S(=O)(=O)c2c[nH]c3ccc([N+](=O)[O-])cc23)c1	-	-	-	-	26.1	-	-
COc1cc2c3nnc(-c4ccc(F)cc4)c-3cn(Cc3ccccc3)c2cc1OC	-	79.3	-	-	36.2	43.1	29.2	ASAP1 GAP conf=59.8;NR1D1 mod conf=44.7;RORg counter=-
CCN1CCN(c2ccc(S(=O)(=O)N3CCCCC3)cc2NC(=O)/C=C/c2ccc(OC(F)F)cc2)CC1	-	-	-	-	-	-	.
Cc1ccc2nc(N3C(=O)C(O)=C(C(=O)c4ccc(C)o4)C3c3cccc(O)c3)sc2c1 (centres undefined)	-	-	-	-	34.3	-	51.5
COc1cc2sc3ccc(C#Cc4ccccn4)cc3c(=O)c2cc1OC	-	31.4	-	-	-	26.5	.	ASAP1 GAP conf=28.1;NR1D1 mod conf=27.1
COc1ccc(N(C(=O)c2ccco2)C(C(=O)NC2CCCC2)c2cccnc2)c(OC)c1 (centres undefined)	-	-	-	-	25.9	-	-
COc1ccc(OCCCC(=O)Nc2nc(C)c(C(C)=O)s2)cc1	-	-	-	-	-	-	.
C[C@H](CO)N1C[C@H](C)[C@@H](CN(C)C(=O)Nc2ccc(C(F)(F)F)cc2)Oc2ccc(NC(=O)Nc3ccccc3)cc2C1=O	-	-	-	-	30.1	-	-
CCCC(=O)OC12CCCN(C1)/C(=C/c1ccc(Cl)cc1)C2 (centres undefined)	.	.	-	.	.	-	.
Cc1cnc(-c2nc3ccccc3n2C(C(=O)NC(C)(C)C)c2ccncc2)cn1 (centres undefined)	.	-	-	-	-	-	.
COc1ccc(Cl)cc1C(=O)Nc1cccc(-c2ccc3nncn3n2)c1	-	191.3	-	-	+	127.7	+	ASAP1 GAP conf=196.0;NR1D1 mod conf=182.6;RORg counter=-
COCCCN1C(=O)[C@H](CC(=O)N2CCN(C(=O)C3CC3)CC2)[C@]2(C(=O)OC)CCCCC=C12	.	.	-	.	.	-	.
Cc1cc(C)cc(C(=O)OCCN(C)C2CN(Cc3cn(Cc4cccc(F)c4)nn3)S(=O)(=O)C2)c1 (centres undefined)	.	.	-	.	.	-	.
Cc1cc(C)c(C)c(S(=O)(=O)N2CCSCC2)c1C	-	25.3	-	-	-	18.6	.	ASAP1 GAP conf=-;NR1D1 mod conf=-
COc1cccc(-n2nnc3c(=O)n(CC(=O)Nc4ccccc4C)cnc32)c1	-	32.1	-	-	-	23.3	.	ASAP1 GAP conf=-;NR1D1 mod conf=-
CCCCCC[C@@H](CC)CN(C(=O)Oc1ccccc1)c1ccccc1	.	.	-	.	.	-	.
O=S1(=O)c2c(cccc2N2CCSCC2)Oc2ccccc2CN1Cc1cn(Cc2cccc(C(F)(F)F)c2)nn1	.	.	-	.	.	-	.
COc1cc(/C=N/N=C(/C(=O)c2ccccc2)c2ccccc2)cc(OC)c1O	-	-	-	-	-	-	.
O=C(N/N=C/c1sc2ccccc2c1O)c1ccccc1	-	.	.	.	.	.	.
CN(C)S(=O)(=O)c1ccc2nc(COCc3nc4ccc(S(=O)(=O)N(C)C)cc4[nH]3)[nH]c2c1	.	.	-	.	.	-	.
COc1cc(N)c2ncccc2c1SC	-	-	-	-	-	-	.
Cc1cccc(NC(=O)C2(c3cccs3)CCOCC2)c1	-	-	-	-	34.8	-	-
O=C(CCl)N1N=C(c2ccco2)CC1c1ccco1 (centres undefined)	-	-	-	-	-	-	.
Cc1ccc(SCC(=O)OCC(=O)NCc2cccs2)cc1	-	-	-	-	-	-	.
CC1(C)C=C2C(=NN(c3ccccc3)C(N)=C2C#N)CO1	-	26.3	-	-	-	18.7	.	ASAP1 GAP conf=-;NR1D1 mod conf=-
CCOC(=O)Cc1cc(=O)c2cc(C)ccc2[nH]1	-	-	-	-	39.0	-	-
